According to ChEMBL document CHEMBL1806428, “Design and synthesis of spiro derivatives of parthenin as novel anti-cancer agents” (Eur J Med Chem, 2011):

How the values were obtained:
DU-145 = test: Cytotoxicity against human DU145 cells assessed as cell growth after 48 hrs by sulforhodamine B assay; type: functional, cell-based; settings: Homo sapiens, DU-145, 48 h
Outline: (§1)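 Log-phase cells seeded at 10^4/well and allowed to attach for 24 h at 37 °C, 5% CO2. Exposed for 48 h to 0.1–100 (1:10 serial dilutions), four replicate wells per condition. Fixed with cold 50% TCA for 1 h at 4 °C, stained with sulforhodamine B, dye dissolved in Tris, OD read at 540 nm. Blank-subtracted growth expressed relative to untreated cells (100%); IC50 reported.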

SW-620 = test: Cytotoxicity against human SW620 cells assessed as cell growth after 48 hrs by sulforhodamine B assay; type: functional, cell-based; settings: Homo sapiens, SW-620, 48 h; outline: as §1
PC-3 = test: Cytotoxicity against human PC3 cells assessed as cell growth after 48 hrs by sulforhodamine B assay; type: functional, cell-based; settings: Homo sapiens, PC-3, 48 h; outline: as §1
[1] = Partition coefficient, log P of the compound; type: physicochemical; settings: octanol/water

Row | Structure (SMILES) | IC50 (DU-145) [µM] | IC50 (SW-620) [µM] | IC50 (PC-3) [µM] | logP [1]
1 | C[C@H]1CC[C@@H]2[C@@H](OC(=O)[C@]23CC(c2ccc(C#N)cc2)=NO3)[C@]2(C)C(=O)C=C[C@@]12O | 26 | 53 | 32 | 1.17
2 | C[C@H]1CC[C@@H]2[C@@H](OC(=O)[C@]23CC(c2cccc([N+](=O)[O-])c2)=NO3)[C@]2(C)C(=O)C=C[C@@]12O | 51 | 49 | 55 | 1.37
3 | C[C@H]1CC[C@@H]2[C@@H](OC(=O)[C@]23CC(c2ccc([N+](=O)[O-])cc2)=NO3)[C@]2(C)C(=O)C=C[C@@]12O | 7 | 9 | 12 | 1.37
4 | COc1ccc(N2C[C@]23C(=O)O[C@@H]2[C@H]3CC[C@H](C)[C@]3(O)C=CC(=O)[C@@]23C)cc1 | 78 | 30 | 12 | 1.41
5 | Cc1cccc(N2C[C@]23C(=O)O[C@@H]2[C@H]3CC[C@H](C)[C@]3(O)C=CC(=O)[C@@]23C)c1 | 62.5 | 15 | 61.5 | 1.83
6 | Cc1ccc(C2=NO[C@]3(C2)C(=O)O[C@@H]2[C@H]3CC[C@H](C)[C@]3(O)C=CC(=O)[C@@]23C)cc1 | 14 | 2.5 | 14 | 1.86
7 | COc1cc(C2=NO[C@]3(C2)C(=O)O[C@@H]2[C@H]3CC[C@H](C)[C@]3(O)C=CC(=O)[C@@]23C)ccc1O | 71 | 88 | 16 | 0.75
8 | COc1ccc(C2=NO[C@]3(C2)C(=O)O[C@@H]2[C@H]3CC[C@H](C)[C@]3(O)C=CC(=O)[C@@]23C)cc1 | 20 | 41 | 35 | 1.47
9 | Cc1ccccc1N1C[C@]12C(=O)O[C@@H]1[C@H]2CC[C@H](C)[C@]2(O)C=CC(=O)[C@@]12C | 30 | 22 | 12.5 | 1.83
10 | C[C@H]1CC[C@@H]2[C@@H](OC(=O)[C@]23CC(c2ccc(F)cc2)=NO3)[C@]2(C)C(=O)C=C[C@@]12O | 13 | 3.6 | 27 | 1.57
11 | C[C@H]1CC[C@@H]2[C@@H](OC(=O)[C@]23CN3c2cccc([N+](=O)[O-])c2)[C@]2(C)C(=O)C=C[C@@]12O | 30 | 61 | 10.1 | 1.31
12 | Cc1ccc(N2C[C@]23C(=O)O[C@@H]2[C@H]3CC[C@H](C)[C@]3(O)C=CC(=O)[C@@]23C)cc1 | 36 | 32 | 25 | 1.83
13 | C[C@H]1CC[C@@H]2[C@@H](OC(=O)[C@]23CC(c2ccc(O)cc2)=NO3)[C@]2(C)C(=O)C=C[C@@]12O | 93 | 89 | 20 | 0.932
14 | C[C@H]1CC[C@@H]2[C@@H](OC(=O)[C@]23CC(c2ccccc2Cl)=NO3)[C@]2(C)C(=O)C=C[C@@]12O | 19 | 9 | 12 | 2.09
15 | C[C@H]1CC[C@@H]2[C@@H](OC(=O)[C@]23CC(c2ccccc2Br)=NO3)[C@]2(C)C(=O)C=C[C@@]12O | 18 | 44 | 51 | 2.22
16 | C[C@H]1CC[C@@H]2[C@@H](OC(=O)[C@]23CC(c2ccc(Cl)cc2)=NO3)[C@]2(C)C(=O)C=C[C@@]12O | 43 | 51 | 49 | 2.09

Row | Structure (SMILES) | IC50 (DU-145) [µM] | IC50 (SW-620) [µM] | IC50 (PC-3) [µM] | logP [1]
17 | C[C@H]1CC[C@@H]2[C@@H](OC(=O)[C@]23CN3c2cccc(Cl)c2)[C@]2(C)C(=O)C=C[C@@]12O | 39.5 | 48.4 | 86.1 | 2.03
18 | Cc1cccc(C2=NO[C@]3(C2)C(=O)O[C@@H]2[C@H]3CC[C@H](C)[C@]3(O)C=CC(=O)[C@@]23C)c1 | 28 | 15 | 66.6 | 1.86
19 | C[C@H]1CC[C@@H]2[C@@H](OC(=O)[C@]23CC(c2ccccc2F)=NO3)[C@]2(C)C(=O)C=C[C@@]12O | 24 | 11 | 8.2 | 1.57
20 | Cc1ccccc1C1=NO[C@]2(C1)C(=O)O[C@@H]1[C@H]2CC[C@H](C)[C@]2(O)C=CC(=O)[C@@]12C | 12 | 5 | 10 | 1.86
21 | C[C@H]1CC[C@@H]2[C@@H](OC(=O)[C@]23CC(c2ccc(N(C)C)cc2)=NO3)[C@]2(C)C(=O)C=C[C@@]12O | 4.5 | 5.1 | 6.3 | 1.51
22 | C[C@H]1CC[C@@H]2[C@@H](OC(=O)[C@]23CN3c2ccccc2[N+](=O)[O-])[C@]2(C)C(=O)C=C[C@@]12O | 28 | 33 | 10 | 1.31
23 | C[C@H]1CC[C@@H]2[C@@H](OC(=O)[C@]23CC(c2c(Cl)cccc2Cl)=NO3)[C@]2(C)C(=O)C=C[C@@]12O | 38 | 43 | 56 | 2.67
24 | C[C@H]1CC[C@@H]2[C@@H](OC(=O)[C@]23CC(c2c(Cl)cccc2Cl)N(c2ccccc2)O3)[C@]2(C)C(=O)C=C[C@@]12O (mixture of isomers) |  |  |  | 4.45
25 | C[C@H]1CC[C@@H]2[C@@H](OC(=O)[C@]23CC(c2ccccc2)=NO3)[C@]2(C)C(=O)C=C[C@@]12O | 39.8 | 45.4 | 46 | 1.41
26 | COc1ccc(C2C[C@@]3(ON2c2ccccc2)C(=O)O[C@@H]2[C@H]3CC[C@H](C)[C@]3(O)C=CC(=O)[C@@]23C)cc1 (mixture of isomers) |  |  |  | 3.25
27 | COc1ccccc1N1C[C@]12C(=O)O[C@@H]1[C@H]2CC[C@H](C)[C@]2(O)C=CC(=O)[C@@]12C | 27 | 47.3 | 52 | 1.41
28 | C[C@H]1CC[C@@H]2[C@@H](OC(=O)[C@]23CC(c2ccccc2[N+](=O)[O-])=NO3)[C@]2(C)C(=O)C=C[C@@]12O | 34 | 40 | 37 | 1.37
29 | COC(=O)c1cccc(N2C[C@]23C(=O)O[C@@H]2[C@H]3CC[C@H](C)[C@]3(O)C=CC(=O)[C@@]23C)c1 | 18.5 | 30 | 10.1 | 1.52
30 | Cc1ccccc1C1C[C@@]2(ON1c1ccccc1)C(=O)O[C@@H]1[C@H]2CC[C@H](C)[C@]2(O)C=CC(=O)[C@@]12C (mixture of isomers) |  |  |  | 3.64
31 | C[C@H]1CC[C@@H]2[C@@H](OC(=O)[C@]23CC(c2ccccc2F)N(c2ccccc2)O3)[C@]2(C)C(=O)C=C[C@@]12O (mixture of isomers) |  |  |  | 3.35
32 | COc1ccc(C2=NO[C@]3(C2)C(=O)O[C@@H]2[C@H]3CC[C@H](C)[C@]3(O)C=CC(=O)[C@@]23C)cc1OC | 84 | 86 | 25 | 1.06
